Data set [1] has as its system Rattus norvegicus. Kind of data set: Anticonvulsant activity in rat assessed as protection against maximal electric shock-induced seizures at 40 mg/kg, ip. The data set is classed as functional. The conditions noted are these: route intraperitoneal. In outline:
(§1)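 Rats dosed i.p.: test agents at 40 mg/kg, with a propylene glycol group at 0.5 mL. Maximal electroshock (MES) seizure test, scored as % seizure protection.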

Data set [2] relates to Rattus norvegicus. As to the kind of experiment: Toxicity in rat assessed as time spent on rotarod at 40 mg/kg, ip by rotarod test. The data set is classed as organism-based. On the set-up: dose 40 mg/kg, route intraperitoneal. The conditions noted are these: in vivo. In outline:
(§2)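 Rats dosed i.p.: test agents at 40 mg/kg, with a propylene glycol group at 0.5 mL. Rotarod performance test, recorded as mean time in seconds on the rod.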
For orientation: In the rotarod test animals must keep their balance on a rotating rod.

The nature of data set [3]: Toxicity in ip dosed rat. The data set is classed as organism-based. The conditions noted are these: in vivo.
The subject of data set [4] is Rattus norvegicus. As to the kind of experiment: Anticonvulsant activity in rat assessed as protection against maximal electric shock-induced seizures at 0.5 mL, ip. The data set is classed as functional. In outline:
as §1

For data set [5], the system named is Rattus norvegicus. Kind of data set: Toxicity in rat assessed as time spent on rotarod at 0.5 mL, ip by rotarod test. The data set is classed as organism-based. Particulars: in vivo. In outline:
as §2

Experimental findings from ChEMBL document CHEMBL1177859, “Synthesis and antipsychotic and anticonvulsant activity of some new substituted oxa/thiadiazolylazetidinonyl/thiazolidinonylcarbazoles” (Eur J Med Chem, 2010) are described below.

Bounds are passed on as bounds.

A word on the LD50: it is the dose expected to kill half of the subjects tested. A higher LD50 goes with lower toxicity.

In the case of `O=C1C(Cl)C(c2ccc(O)cc2O)N1c1nnc(Cn2c3ccccc3c3ccccc32)o1` (stereo not drawn), in the data set with Rattus norvegicus [1], the Activity turned out to be 50%. Further, the Time with Rattus norvegicus [2] is 106.4 s. In data set [3], this molecule had an LD50 above 1000 mg/kg.
Taken in the same sequence, the figures for `CN(C)c1ccc(C2C(Cl)C(=O)N2c2nnc(Cn3c4ccccc4c4ccccc43)s2)cc1` (stereo not drawn) were 50%, 106 s and above 1000 mg/kg.
Consider `Brc1ccccc1/C=N/c1nnc(Cn2c3ccccc3c3ccccc32)o1`, for which the Activity in the data set with Rattus norvegicus [1] is recorded as 30%. In the data set on Rattus norvegicus [2], the Time was 110.8 s. Moreover, in data set [3], the LD50 is above 1000 mg/kg.
The like results for `Oc1ccc(/C=N/c2nnc(Cn3c4ccccc4c4ccccc43)s2)cc1` were, in that order, 40%, 108.8 s and above 1000 mg/kg.
Taken in the same sequence, the figures for `Oc1ccc(/C=N/c2nnc(Cn3c4ccccc4c4ccccc43)s2)c(O)c1` were 50%, 108.6 s and above 1000 mg/kg.
The like results for `O=C1C(Cl)C(c2ccccc2Br)N1c1nnc(Cn2c3ccccc3c3ccccc32)s1` (stereo not drawn) were, in that order, 80%, 98 s and above 1000 mg/kg.
Regarding `O=C1CSC(c2ccc(O)cc2O)N1c1nnc(Cn2c3ccccc3c3ccccc32)s1` (stereo not drawn), the Activity in the data set on Rattus norvegicus [1] was found to be 70%. The Time in the data set on Rattus norvegicus [2] is reported as 102.2 s. Moreover, the LD50 in data set [3] is above 1000 mg/kg.
With `O=C1CSC(c2ccc(O)cc2)N1c1nnc(Cn2c3ccccc3c3ccccc32)o1` (stereo not drawn), the Activity in the data set with Rattus norvegicus [1] came to 60%. For the same molecule, the Time in the data set on Rattus norvegicus [2] was found to be 104.6 s. Moreover, in data set [3], the LD50 was above 1000 mg/kg.
Taken in the same sequence, the figures for `O=C1CSC(c2ccc(O)cc2O)N1c1nnc(Cn2c3ccccc3c3ccccc32)o1` (stereo not drawn) were 60%, 104.4 s and above 1000 mg/kg.
Consider `COc1cc(C2SCC(=O)N2c2nnc(Cn3c4ccccc4c4ccccc43)s2)ccc1O` (stereo not drawn), for which the Activity in the data set with Rattus norvegicus [1] is 70%. In the data set on Rattus norvegicus [2], the Time is given as 98.8 s. In data set [3], this molecule displayed an LD50 above 1000 mg/kg.
For the molecule `CN(C)c1ccc(C2SCC(=O)N2c2nnc(Cn3c4ccccc4c4ccccc43)s2)cc1` (stereo not drawn), the Activity with Rattus norvegicus [1] amounted to 60%. The Time in the data set on Rattus norvegicus [2] is 104 s. Further, the 50% lethal dose (LD50) in data set [3] was above 1000 mg/kg.
The like results for `O=C1CSC(c2ccccc2Br)N1c1nnc(Cn2c3ccccc3c3ccccc32)s1` (stereo not drawn) were, in that order, 90%, 96 s and above 1600 mg/kg.
In the case of `Oc1ccc(/C=N/c2nnc(Cn3c4ccccc4c4ccccc43)o2)cc1`, the Activity in the data set on Rattus norvegicus [1] stood at 20%. The Time in the data set on Rattus norvegicus [2] worked out at 116.4 s. Further, the LD50 in data set [3] is above 1000 mg/kg.
Taken in the same sequence, the figures for `O=C1C(Cl)C(c2ccc(O)cc2)N1c1nnc(Cn2c3ccccc3c3ccccc32)s1` (stereo not drawn) were 60%, 102 s and above 1000 mg/kg.
The like results for `O=C1C(Cl)C(c2ccc(O)cc2O)N1c1nnc(Cn2c3ccccc3c3ccccc32)s1` (stereo not drawn) were, in that order, 50%, 102.2 s and above 1000 mg/kg.
Take `COc1cc(/C=N/c2nnc(Cn3c4ccccc4c4ccccc43)s2)ccc1O`: in the data set on Rattus norvegicus [1], the Activity is given as 50%. In addition, the Time in the data set with Rattus norvegicus [2] is given as 106.8 s. The same molecule yielded an LD50 in data set [3] above 1000 mg/kg.
For the molecule `CN(C)c1ccc(/C=N/c2nnc(Cn3c4ccccc4c4ccccc43)s2)cc1`, the Activity with Rattus norvegicus [1] was 40%. Further, the Time with Rattus norvegicus [2] came to 110.2 s. Further, the LD50 in data set [3] is above 1000 mg/kg.
`COc1cc(C2C(Cl)C(=O)N2c2nnc(Cn3c4ccccc4c4ccccc43)o2)ccc1O` (stereo not drawn): in the data set with Rattus norvegicus [1], the Activity is 50%. For the same molecule, the Time with Rattus norvegicus [2] came to 102.4 s. Besides, in data set [3], the LD50 was above 1000 mg/kg.
For the molecule `COc1cc(C2SCC(=O)N2c2nnc(Cn3c4ccccc4c4ccccc43)o2)ccc1O` (stereo not drawn), in the data set on Rattus norvegicus [1], the Activity is reported as 70%. Further, the Time in the data set with Rattus norvegicus [2] came to 102.8 s. In addition, in data set [3], the LD50 is above 1000 mg/kg.
Consider `Oc1ccc(/C=N/c2nnc(Cn3c4ccccc4c4ccccc43)o2)c(O)c1`, for which the Activity in the data set with Rattus norvegicus [1] is recorded as 30%. Further, in the data set on Rattus norvegicus [2], the Time came out at 114.8 s. In data set [3], this molecule came in with an LD50 above 1000 mg/kg.
Take `COc1cc(/C=N/c2nnc(Cn3c4ccccc4c4ccccc43)o2)ccc1O`: in the data set with Rattus norvegicus [1], the Activity is 30%. Further, the Time in the data set with Rattus norvegicus [2] came to 112.2 s. The same molecule registered an LD50 in data set [3] above 1000 mg/kg.
On to `CN(C)c1ccc(/C=N/c2nnc(Cn3c4ccccc4c4ccccc43)o2)cc1`, for which the Activity in the data set with Rattus norvegicus [1] is recorded as 20%. In the data set with Rattus norvegicus [2], the Time was 114 s. In data set [3], this molecule displayed an LD50 above 1000 mg/kg.
Taken in the same sequence, the figures for `CN(C)c1ccc(C2C(Cl)C(=O)N2c2nnc(Cn3c4ccccc4c4ccccc43)o2)cc1` (stereo not drawn) were 40%, 100.2 s and above 1000 mg/kg.
Taken in the same sequence, the figures for `O=C1C(Cl)C(c2ccccc2Br)N1c1nnc(Cn2c3ccccc3c3ccccc32)o1` (stereo not drawn) were 60%, 98.8 s and above 1000 mg/kg.
Taken in the same sequence, the figures for `CN(C)c1ccc(C2SCC(=O)N2c2nnc(Cn3c4ccccc4c4ccccc43)o2)cc1` (stereo not drawn) were 60%, 104.2 s and above 1000 mg/kg.
Regarding `O=C1CSC(c2ccccc2Br)N1c1nnc(Cn2c3ccccc3c3ccccc32)o1` (stereo not drawn), in the data set with Rattus norvegicus [1], the Activity is on record as 70%. Also, the Time in the data set on Rattus norvegicus [2] is given as 96.6 s. This molecule also returned a 50% lethal dose (LD50) in data set [3] above 1000 mg/kg.
In the case of `O=C1CSC(c2ccc(O)cc2)N1c1nnc(Cn2c3ccccc3c3ccccc32)s1` (stereo not drawn), the Activity with Rattus norvegicus [1] was 60%. Besides, the Time in the data set with Rattus norvegicus [2] is given as 100.6 s. In data set [3], this molecule displayed an LD50 above 1000 mg/kg.
As for `Brc1ccccc1/C=N/c1nnc(Cn2c3ccccc3c3ccccc32)s1`, in the data set on Rattus norvegicus [1], the Activity is 60%. Moreover, the Time in the data set with Rattus norvegicus [2] worked out at 106.8 s. The molecule further yielded an LD50 in data set [3] above 1000 mg/kg.
Turning to `O=C1C(Cl)C(c2ccc(O)cc2)N1c1nnc(Cn2c3ccccc3c3ccccc32)o1` (stereo not drawn), the Activity in the data set on Rattus norvegicus [1] is 40%. Also, the Time in the data set with Rattus norvegicus [2] is reported as 104.6 s. In data set [3], this molecule registered an LD50 above 1000 mg/kg.
As for `COc1cc(C2C(Cl)C(=O)N2c2nnc(Cn3c4ccccc4c4ccccc43)s2)ccc1O` (stereo not drawn), in the data set with Rattus norvegicus [1], the Activity is 70%. Further, the Time in the data set with Rattus norvegicus [2] was 102.4 s. The same molecule displayed an LD50 in data set [3] above 1000 mg/kg.
For `O=C(CCCN1CCC(O)(c2ccc(Cl)cc2)CC1)c1ccc(F)cc1` [HALOPERIDOL], in the data set with Rattus norvegicus [4], the Activity stood at 0%.
Consider `CC(O)CO` (stereo not drawn) [PROPYLENE GLYCOL], for which, in the data set with Rattus norvegicus [4], the Activity came to 0%. In addition, the Time in the data set on Rattus norvegicus [5] is 120 s.
